Experimental data taken from ChEMBL document CHEMBL1155635, “New cytotoxic sesquiterpenes from the gorgonian Isis hippuris” (2000).
In brackets after ≈: the same amount, converted by molar mass.

Key:
Assay type in all cases: functional
[1] = tested on: P388; assay: Cytotoxicity against mouse P388 cells by MTT method; details: for EC50: Mus musculus, P388, read-out: ED50 (the source's name)
How it was run: (§1)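 Modified MTT colorimetric assay. P-388 cells were a gift from an outside laboratory; A549 and HT-29 came from ATCC. Cells were treated at eight concentrations of pure compound, 50 to 5 × 10-6 µg/mL. Growth was expressed as percent of control incubations, run in triplicate. ED50 is the dose inhibiting cell growth by 50%.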

[2] = tested on: A549; assay: Cytotoxicity against human A549 cells by MTT method; details: read-out: ED50 (the source's name); how it was run: as §1
[3] = tested on: HT-29; assay: Cytotoxicity against human HT29 cells by MTT method; details: for EC50: Homo sapiens, HT-29, read-out: ED50 (the source's name); how it was run: as §1

Q: Which EC50 [1] does the source give for C[C@@H]1CC(=O)[C@@]23[C@@H](C)C(C(=O)O)=C[C@]2(C)CC[C@@H]13 [SUBERGORGIC ACID] here?
A: 13.3 µg/mL (≈ 53.6 µM)

Q: And the EC50 [2]?
A: > 50 µg/mL

Q: And the EC50 [3]?
A: > 50 µg/mL

Q: Which ED50 [1] does the source give for C[C@H]1CC[C@H]2[C@@H]3CC(=O)[C@H](C)[C@@]13CC2(C)C [SUBEROSANONE] here?
A: <5 ×10⁻⁶ ug/ml

Q: And the EC50 [2]?
A: 0.036 µg/mL (≈ 0.163 µM)

Q: And the ED50 [3]?
A: <5 ×10⁻⁶ ug/ml

Q: C=C1[C@@H](OC(C)=O)C[C@H]2[C@@H]3CC[C@H](C)[C@]12CC3(C)C [SUBEROSENOL A ACETATE] was tested. Which EC50 [1] did it give?
A: 0.0076 µg/mL

Q: And the EC50 [2]?
A: 0.08 µg/mL

Q: What about the ED50 [3] of the same molecule?
A: 3.6 ×10⁻⁴ ug/ml

Q: With C=C1[C@@H](O)C[C@H]2[C@@H]3CC[C@H](C)[C@]12CC3(C)C [SUBEROSENOL A] as the molecule, how does the ED50 [1] read?
A: <5 ×10⁻⁶ ug/ml

Q: What about the EC50 [2] of the same molecule?
A: 0.0051 µg/mL (≈ 0.0231 µM)

Q: And the ED50 [3]?
A: <5 ×10⁻⁶ ug/ml

Q: How did the EC50 [1] turn out when C=C1[C@H](OC(C)=O)C[C@H]2[C@@H]3CC[C@H](C)[C@]12CC3(C)C [SUBEROSENOL B ACETATE] was run?
A: 0.074 µg/mL

Q: What about the EC50 [2] of the same molecule?
A: 0.36 µg/mL

Q: And the EC50 [3]?
A: 0.005 µg/mL

Q: What does the source list for C=C1[C@H](O)C[C@H]2[C@@H]3CC[C@H](C)[C@]12CC3(C)C [SUBEROSENOL B]?
A: EC50 [1]: 3.4 µg/mL (≈ 15.4 µM); EC50 [2]: 0.2 µg/mL (≈ 0.908 µM); EC50 [3]: 2.1 µg/mL (≈ 9.53 µM)
